Data published in ChEMBL document CHEMBL1255444, “In vitro antibacterial activities of JNJ-Q2, a new broad-spectrum fluoroquinolone” (Antimicrob Agents Chemother, 2010).
Converted amounts (≈) assume the structure as drawn.

Assays:
Streptococcus pneumoniae [1] = assay: Ratio of Moxifloxacin MIC90 to compound MIC90 for ciprofloxacin-resistant Streptococcus pneumoniae; format: functional
Staphylococcus aureus [2] = assay: Antibacterial activity against methicillin-resistant Staphylococcus aureus isolate OC11521 harboring gyrA S84L/S85P, parC E84G mutant gene assessed as log reduction in bacterial growth at 4 times MIC measured at 24 hrs by time-kill assay; format: functional
How it was run: (§1)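 Overnight MRSA cultures were diluted into fresh cation-adjusted Mueller-Hinton broth to about 5 × 10^6 CFU/ml. […] Samples were plated serially diluted on trypticase soy agar, and CFU were counted after 20-24 h at 37°C. Value is the log10 decrease at 24 h from the starting inoculum; detection limit 100 CFU.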

Streptococcus pneumoniae [3] = assay: Antibacterial activity against Streptococcus pneumoniae isolate OC7368 assessed as log reduction in bacterial growth at 2 times MIC measured at 6 hrs by time-kill assay; format: functional
How it was run: (§2)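 Drug was diluted from 50× stocks made in water or acidified water. Samples were taken at 6 and 24 h and serially diluted onto TSA-5% sheep blood plates. Plates were incubated 20–24 h at 37°C in 5% CO2 before counting CFU. Log10 titer change is given relative to the starting inoculum.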

Staphylococcus aureus [4] = assay: Antibacterial activity against methicillin-resistant Staphylococcus aureus isolate OC11223 assessed as log reduction in bacterial growth at 4 times MIC measured at 24 hrs by time-kill assay; format: functional; how it was run: as §1
Streptococcus pneumoniae [5] = assay: Antibacterial activity against Streptococcus pneumoniae isolate OC6610 assessed as log reduction in bacterial growth at 4 times MIC measured at 6 hrs by time-kill assay; format: functional; how it was run: as §2
Staphylococcus aureus [6] = assay: Antibacterial activity against methicillin-resistant Staphylococcus aureus isolate OC12501 by broth microdilution method; format: functional
How it was run: (§3)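 CLSI M07-A7 broth microdilution MIC. Medium was cation-adjusted Mueller-Hinton broth. For S. pneumoniae it was Mueller-Hinton supplemented with 5% lysed horse blood. CLSI quality-control strains were included as appropriate.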

Staphylococcus aureus [7] = assay: Antibacterial activity against methicillin-resistant Staphylococcus aureus isolate OC8532 harboring wild type quinolone resistance-determining region by agar dilution method; format: functional
How it was run: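 CLSI agar dilution MIC on cation-adjusted Mueller-Hinton medium. These were the MIC values used for the resistance studies, and CLSI quality-control strains were included as appropriate.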

Staphylococcus aureus [8] = assay: Antibacterial activity against methicillin-resistant Staphylococcus aureus isolate OC11150 harboring gyrA S84L and parC S80Y mutant gene by agar dilution method; format: functional
How it was run: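 MICs for the resistance-selection studies were determined by CLSI agar dilution on Mueller-Hinton medium. For S. pneumoniae the medium was supplemented with 5% lysed horse blood. For MRSA fluctuation-assay strains an arithmetic agar dilution scheme was used for a more precise MIC.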

Streptococcus pneumoniae [9] = assay: Antibacterial activity against Streptococcus pneumoniae isolate OC7368 assessed as log reduction in bacterial growth at 4 times MIC measured at 6 hrs by time-kill assay; format: functional; how it was run: as §2
Streptococcus pneumoniae [10] = assay: Antibacterial activity against Streptococcus pneumoniae isolate OC6585 by broth microdilution method; format: functional; how it was run: as §3
[11] = Plasma protein binding in rat infected with gram-positive bacteria; format: ADME, cell-free; details: read-out: PPB (converted)
Streptococcus agalactiae = assay: Antibacterial activity against Streptococcus agalactiae by broth microdilution method; format: functional
How it was run: (§4)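 MICs by CLSI M07-A7 broth microdilution in cation-adjusted Mueller-Hinton medium. For S. pneumoniae the medium was supplemented with 5% lysed horse blood. CLSI quality control strains were run alongside as appropriate.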

Streptococcus pneumoniae [12] = assay: Antibacterial activity against Streptococcus pneumoniae isolate OC6608 by broth microdilution method; format: functional; how it was run: as §3
Streptococcus pneumoniae [13] = assay: Antibacterial activity against Streptococcus pneumoniae isolate OC6585 assessed as log reduction in bacterial growth at 4 times MIC measured at 6 hrs by time-kill assay; format: functional; how it was run: as §2
Streptococcus pneumoniae [14] = assay: Antibacterial activity against Streptococcus pneumoniae isolate OC7348 by broth microdilution method; format: functional; how it was run: as §3
Haemophilus influenzae = assay: Antibacterial activity against Haemophilus influenzae by broth microdilution method; format: functional; how it was run: as §4
Staphylococcus aureus [15] = assay: Antibacterial activity against methicillin-, ciprofloxacin-resistant Staphylococcus aureus by broth microdilution method; format: functional; how it was run: as §3
Streptococcus pneumoniae [16] = assay: Antibacterial activity against Streptococcus pneumoniae isolate OC6610 assessed as log reduction in bacterial growth at 2 times MIC measured at 24 hrs by time-kill assay; format: functional; how it was run: as §2
Streptococcus pneumoniae [17] = assay: Ratio of Ciprofloxacin MIC90 to compound MIC90 for ciprofloxacin-resistant Streptococcus pneumoniae; format: functional
Staphylococcus aureus [18] = assay: Antibacterial activity against methicillin-resistant Staphylococcus aureus isolate OC8525 harboring wild type quinolone resistance-determining region assessed as log reduction in bacterial growth at 2 times MIC measured at 24 hrs by time-kill assay; format: functional; how it was run: as §1
[19] = tested on: Staphylococcus epidermidis; assay: Antibacterial activity against methicillin-susceptible Staphylococcus epidermidis by broth microdilution method; format: functional
[20] = Distribution coefficient, log D of the compound; format: physicochemical; details: octanol/water
Streptococcus pneumoniae [21] = assay: Antibacterial activity against Streptococcus pneumoniae isolate OC6790 assessed as log reduction in bacterial growth at 4 times MIC measured at 24 hrs by time-kill assay; format: functional; how it was run: as §2
Proteus mirabilis = assay: Antibacterial activity against Proteus mirabilis by broth microdilution method; format: functional; how it was run: as §4
Citrobacter freundii = assay: Antibacterial activity against Citrobacter freundii by broth microdilution method; format: functional; how it was run: as §4
Staphylococcus aureus [22] = assay: Antibacterial activity against methicillin-resistant Staphylococcus aureus by broth microdilution method; format: functional; how it was run: as §3
Streptococcus pneumoniae [23] = assay: Antibacterial activity against Streptococcus pneumoniae isolate OC7368 assessed as log reduction in bacterial growth at 4 times MIC measured at 24 hrs by time-kill assay; format: functional; how it was run: as §2
Streptococcus pneumoniae [24] = assay: Antibacterial activity against Streptococcus pneumoniae isolate OC6610 by broth microdilution method; format: functional; how it was run: as §3
Streptococcus pneumoniae [25] = assay: Antibacterial activity against ciprofloxacin-resistant Streptococcus pneumoniae by broth microdilution method; format: functional; how it was run: as §3
Serratia marcescens = assay: Antibacterial activity against Serratia marcescens by broth microdilution method; format: functional; how it was run: as §4
[26] = Antibacterial activity against Streptococcus sp. group C by broth microdilution method; format: functional
How it was run: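 MICs by broth microdilution following CLSI M07-A7 in cation-adjusted Mueller-Hinton medium, using isolates from the J&JPRD culture collection. CLSI quality control strains were included as appropriate.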

Staphylococcus aureus [27] = assay: Antibacterial activity against methicillin-resistant Staphylococcus aureus isolate OC4222 harboring gyrA S84L and parC S80F mutant gene assessed as log reduction in bacterial growth at 2 times MIC measured at 24 hrs by time-kill assay; format: functional; how it was run: as §1
Streptococcus pneumoniae [28] = assay: Antibacterial activity against Streptococcus pneumoniae isolate OC6608 assessed as log reduction in bacterial growth at 4 times MIC measured at 24 hrs by time-kill assay; format: functional; how it was run: as §2
Staphylococcus aureus [29] = assay: Antibacterial activity against Staphylococcus aureus […] by broth microdilution method; format: functional; how it was run: as §3
Staphylococcus aureus [30] = assay: Antibacterial activity against methicillin-resistant Staphylococcus aureus isolate OC11696 assessed as log reduction in bacterial growth at 4 times MIC measured at 24 hrs by time-kill assay; format: functional; how it was run: as §1
Streptococcus pyogenes = assay: Antibacterial activity against Streptococcus pyogenes by broth microdilution method; format: functional; how it was run: as §4

COc1c(N2CCC/C(=C(\F)CN)C2)c(F)cc2c(=O)c(C(=O)O)cn(C3CC3)c12 [ACORAFLOXACIN]
Ratio (Streptococcus pneumoniae [1]): 9
deltalog10CFU/ml (Staphylococcus aureus [2]): 2.3
deltalog10CFU/ml (Streptococcus pneumoniae [3]): 4
deltalog10CFU/ml (Staphylococcus aureus [4]): 3.9
deltalog10CFU/ml (Streptococcus pneumoniae [5]): 3.5
MIC (Staphylococcus aureus [6]): 0.06 µg/mL (≈ 0.143 µM)
MIC (Staphylococcus aureus [7]): 0.008 µg/mL (≈ 0.0191 µM)
MIC (Staphylococcus aureus [8]): 0.12 µg/mL (≈ 0.286 µM)
deltalog10CFU/ml (Streptococcus pneumoniae [9]): 3.7
MIC (Streptococcus pneumoniae [10]): 0.25 µg/mL (≈ 0.596 µM)
fraction unbound [11]: 0.44
MIC50 (Streptococcus agalactiae): 0.015 µg/mL (≈ 0.0358 µM)
MIC90 (Streptococcus agalactiae): 0.015 µg/mL (≈ 0.0358 µM)
MIC (Streptococcus pneumoniae [12]): 0.06 µg/mL (≈ 0.143 µM)
deltalog10CFU/ml (Streptococcus pneumoniae [13]): 4.3
MIC (Streptococcus pneumoniae [14]): 0.12 µg/mL (≈ 0.286 µM)
MIC (Haemophilus influenzae): 0.008 µg/mL (≈ 0.0191 µM)
MIC50 (Haemophilus influenzae): 0.008 µg/mL (≈ 0.0191 µM)
MIC90 (Haemophilus influenzae): 0.015 µg/mL (≈ 0.0358 µM)
MIC50 (Staphylococcus aureus [15]): 0.25 µg/mL (≈ 0.596 µM)
MIC90 (Staphylococcus aureus [15]): 0.25 µg/mL (≈ 0.596 µM)
deltalog10CFU/ml (Streptococcus pneumoniae [16]): 5
Ratio (Streptococcus pneumoniae [17]): 9
deltalog10CFU/ml (Staphylococcus aureus [18]): 5.1
MIC50 [19]: 0.015 µg/mL (≈ 0.0358 µM)
MIC90 [19]: 0.015 µg/mL (≈ 0.0358 µM)
logD [20]: 0.37
deltalog10CFU/ml (Streptococcus pneumoniae [21]): 6.8
MIC50 (Proteus mirabilis): 0.25 µg/mL (≈ 0.596 µM)
MIC90 (Proteus mirabilis): 0.5 µg/mL (≈ 1.19 µM)
MIC50 (Citrobacter freundii): 2 µg/mL (≈ 4.77 µM)
MIC90 (Citrobacter freundii): 8 µg/mL (≈ 19.1 µM)
MIC50 (Staphylococcus aureus [22]): 0.12 µg/mL (≈ 0.286 µM)
MIC90 (Staphylococcus aureus [22]): 0.25 µg/mL (≈ 0.596 µM)
deltalog10CFU/ml (Streptococcus pneumoniae [23]): 6.9
MIC (Streptococcus pneumoniae [24]): 0.5 µg/mL (≈ 1.19 µM)
MIC50 (Streptococcus pneumoniae [25]): 0.12 µg/mL (≈ 0.286 µM)
MIC90 (Streptococcus pneumoniae [25]): 0.25 µg/mL (≈ 0.596 µM)
MIC50 (Serratia marcescens): 0.5 µg/mL (≈ 1.19 µM)
MIC90 (Serratia marcescens): 1 µg/mL (≈ 2.38 µM)
MIC50 [26]: 0.008 µg/mL (≈ 0.0191 µM)
MIC90 [26]: 0.015 µg/mL (≈ 0.0358 µM)
deltalog10CFU/ml (Staphylococcus aureus [27]): 5.9
deltalog10CFU/ml (Streptococcus pneumoniae [28]): 7.1
MIC50 (Staphylococcus aureus [29]): 0.12 µg/mL (≈ 0.286 µM)
MIC90 (Staphylococcus aureus [29]): 0.25 µg/mL (≈ 0.596 µM)
deltalog10CFU/ml (Staphylococcus aureus [30]): 6.5
MIC (Streptococcus pyogenes): 0.008 µg/mL (≈ 0.0191 µM)
MIC50 (Streptococcus pyogenes): 0.008 µg/mL (≈ 0.0191 µM)
MIC90 (Streptococcus pyogenes): 0.015 µg/mL (≈ 0.0358 µM)
